Experimental data of several laboratories.
Lines come from different studies, so protocols differ.
Target: D(2) dopamine receptor (DRD2, Homo sapiens, UniProt P14416)

SMILES | assay | system | setting | endpoint | value
Cn1nc(C(=O)NCc2ccc(C(=O)O)cc2)cc1-c1ccc2[nH]ccc2c1 | ligand displacement | – | 10 µM | inhibition | -14.4%
O=C(CCCN1CCC(O)(c2ccc(Br)cc2)CC1)c1ccc(F)cc1 | binding | – | – | koff | 0.00742 s⁻¹
CC(=O)Nc1c(C(C)=O)c(=O)n(C)c2nc(-c3ccc(Cl)cc3Cl)c(-c3ccc(Cl)cc3)cc12 | cell-free assay | – | 10 µM | inhibition | 5.73%
CC(=O)Nc1ccc(N2CC(O)=C(c3nc4ccccc4[nH]3)C2=N)cc1 | enzyme activity, inhibitor | – | 10 µM | inhibition | 17.1%
Cc1ccnc(OC[C@H]2CN(CC(=O)N3CCc4ccccc43)CCO2)c1 | ligand displacement, radioligand | – | 10 µM | inhibition | -7.3%
O=C(NCCN1CCN(C(=O)c2ccccc2)CC1)C(=O)Nc1ccccc1 | enzyme activity, inhibitor | – | 10 µM | inhibition | 6.4%
CO[C@H]1CC[C@H](CNc2ccc(S(=O)(=O)NC(=O)c3ccc(N4CCN(CC5=C(c6ccc(Cl)cc6)CC(C)(C)CC5)CC4)cc3Oc3cnc4[nH]ccc4c3)cc2[N+](=O)[O-])CC1 | ligand displacement | – | 10 µM | inhibition | -24%
O=C1c2ccccc2CCN1CCCCN1CCN(c2ccccn2)CC1 | ligand displacement, radioligand | – | 10 µM | inhibition | 86.6%
CC(=O)C1=C(C)N(c2cccc(C(F)(F)F)c2)C(=O)N[C@H]1c1ccc(C#N)nc1 | ligand displacement | – | 10 µM | inhibition | -1.53%
O=C1C2CCCN2C(=O)N1CCCCN1CCN(c2cccc(Cl)c2)CC1 (stereo not shown) | enzyme activity, inhibitor | – | 10 µM | inhibition | 65.4%
O=C(CN1CCO[C@H](COc2cccnc2)C1)N1CCc2ccccc21 | ligand displacement, radioligand | – | 10 µM | inhibition | 9.9%
O=C(CN1CCN(c2ccc(F)cc2)CC1)Nc1cc(Cl)cc(Cl)c1 | enzyme activity, inhibitor | – | 10 µM | inhibition | 13.6%
CS(=O)(=O)c1cc(C2(NC(=O)c3cncc4c3cnn4-c3ccc(F)cc3)CC2)ccn1 | cell-free assay | – | 10 µM | inhibition | 6.62%
COc1ccccc1N1CCN(CCCCN2CCc3ccccc3C2=O)CC1 | ligand displacement, radioligand | – | 10 µM | inhibition | 97.5%
COc1cc(OC)c(OC)cc1CN1CCN(Cc2c[nH]c3ccccc23)CC1 | enzyme activity, inhibitor | – | 10 µM | inhibition | 34.6%
COc1cccc(OC[C@H]2CN(CCN3CCc4ccccc43)CCO2)c1 | ligand displacement, radioligand | – | 10 µM | inhibition | 31.5%
CC(C)c1nc2cc(OCCCCN3CCN(c4cccc5c4OCCN5)CC3)ccc2s1 | β-arrestin recruitment, agonist | HTLA | – | Emax | 36%
Clc1cncc(OC[C@H]2CN(CCN3CCc4ccccc43)CCO2)c1 | ligand displacement, radioligand | – | 10 µM | inhibition | 37.8%
Cc1cc(Nc2nccc(C)n2)cc(-c2cnc([C@@]3(O)CC[C@H](C(=O)O)C(C)(C)C3)s2)c1 | ligand displacement | – | 10 µM | inhibition | -3.52%
CCOc1ccc(CNCC(O)c2ccccc2)cc1Br (stereo not shown) | enzyme activity, inhibitor | – | 10 µM | inhibition | 36.2%
O=C(O)[C@H]1[C@H](Cn2nnc3ccccc3c2=O)CC[C@@H]1C(=O)c1ccc(OCCC2CCOCC2)cc1 | ligand displacement | – | 10 µM | inhibition | 30.3%
O=C(CN1CCO[C@H](COc2ccccc2)C1)N1CCc2ccccc21 | ligand displacement, radioligand | – | 10 µM | inhibition | 13.6%
Nc1nonc1C(=O)NCCNCc1cccc(OCc2ccccc2F)c1 | enzyme activity, inhibitor | – | 10 µM | inhibition | 6.52%
Cc1ccc(OC[C@H]2CN(CCN3CCc4ccccc43)CCO2)cn1 | ligand displacement, radioligand | – | 10 µM | inhibition | 16.2%
Cc1cccc(N2CCN(CC(O)COc3ccc4ccccc4c3)CC2)c1C (stereo not shown) | enzyme activity, inhibitor | – | 10 µM | inhibition | 24.4%
